ChEMBL document CHEMBL1781959, “Synthesis and in vitro antitumor activity of substituted quinazoline and quinoxaline derivatives: search for anticancer agent” (Eur J Med Chem, 2011)

Key:
SK-MEL-28 = assay: Growth inhibition of human SK-MEL-28 cells after 48 hrs by SRB assay; format: functional; details: SK-MEL-28, 48 h
Outline: (§1)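 NCI-60 panel cells grown in RPMI 1640 with 5% FBS and 2 mM L-glutamine, then seeded at 5000–40,000 cells/well by doubling time and preincubated for 24 h. Compound in DMSO was tested either at 10^-5 M alone or at 0.01–100 μM in five doses, for 48 h at 37 °C. Cells were fixed with cold TCA (10% final), stained with SRB, and read at 515 nm. GI50 was taken from % growth relative to time-zero and control wells.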

HCT-116 [1] = assay: Cytotoxicity against human HCT116 cells after 48 hrs by SRB assay; format: cell-based; details: hct-116, 48 h
Outline: (§2)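 NCI-60 five-dose screen in RPMI 1640 with 5% FBS and 2 mM L-glutamine; 5000–40,000 cells/well, 24 h pre-incubation. DMSO stocks diluted to 0.01, 0.1, 1, 10 and 100 μM final; 48 h at 37 °C, 5% CO2. Fixed with TCA (10% final adherent, 16% suspension), stained with 0.4% SRB, A515. GI50, TGI and LC50 taken from time-zero, control and test absorbances.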

NCI-H522 = assay: Cytotoxicity against human NCI-H522 cells after 48 hrs by SRB assay; format: cell-based; details: nci-h522, 48 h; outline: as §2
Malme-3M = assay: Cytotoxicity against human MALME-3M cells after 48 hrs by SRB assay; format: cell-based; outline: as §2
SF-539 [2] = assay: Growth inhibition of human SF539 cells after 48 hrs by SRB assay; format: functional; details: SF-539, 48 h; outline: as §1
SR [3] = assay: Cytotoxicity against human SR cells after 48 hrs by SRB assay; format: cell-based
Outline: (§3)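 NCI-60 five-dose screen. Cells grown in RPMI 1640 with 5% FBS and 2 mM L-glutamine and pre-incubated 24 h; a time-zero plate is TCA-fixed. Drug added at 0.01, 0.1, 1, 10 and 100 µM (DMSO stock) for 48 h at 37 °C, 5% CO2. Fixed with cold TCA (10% final for adherent, 16% for suspension cells), stained with 0.4% SRB, A515. GI50, TGI and LC50 taken from dose-response curves.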

RXF 393 = assay: Cytotoxicity against human RXF393 cells after 48 hrs by SRB assay; format: cell-based; details: rxf 393, 48 h; outline: as §2
A549 = assay: Growth inhibition of human A549 cells after 48 hrs by SRB assay; format: functional; details: A549, 48 h
Outline: (§4)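 NCI 60-panel five-dose assay at 0.01, 0.1, 1, 10 and 100 μM. Cells in RPMI 1640 with 5% FBS and 2 mM L-glutamine, preincubated 24 h, with time-zero plates TCA-fixed. Drug exposure 48 h at 37 °C. Read by SRB staining at 515 nm. GI50 is the concentration where [(Ti−Tz)/(C−Tz)]×100 = 50, taken from log concentration versus % growth curves.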

MCF7 = assay: Growth inhibition of human MCF7 cells after 48 hrs by SRB assay; format: functional; details: MCF7, 48 h; outline: as §4
OVCAR-5 = assay: Cytotoxicity against human OVCAR5 cells after 48 hrs by SRB assay; format: cell-based; details: ovcar-5, 48 h; outline: as §2
HCT-15 = assay: Growth inhibition of human HCT15 cells after 48 hrs by SRB assay; format: functional; details: HCT-15, 48 h; outline: as §4
SF-295 = assay: Growth inhibition of human SF295 cells after 48 hrs by SRB assay; format: functional; details: SF-295, 48 h; outline: as §4
UACC-257 = assay: Growth inhibition of human UACC257 cells after 48 hrs by SRB assay; format: functional; details: UACC-257, 48 h; outline: as §1
CAKI-1 = assay: Growth inhibition of human Caki1 cells after 48 hrs by SRB assay; format: functional; details: CAKI-1, 48 h; outline: as §4
A498 = assay: Cytotoxicity against human A498 cells after 48 hrs by SRB assay; format: cell-based; details: a498, 48 h; outline: as §2
T47D = assay: Cytotoxicity against human T47D cells after 48 hrs by SRB assay; format: cell-based; outline: as §3
UACC-62 = assay: Growth inhibition of human UACC62 cells after 48 hrs by SRB assay; format: functional; details: UACC-62, 48 h; outline: as §1
ACHN = assay: Growth inhibition of human ACHN cells after 48 hrs by SRB assay; format: functional; outline: as §4
EKVX = assay: Growth inhibition of human EKVX cells after 48 hrs by SRB assay; format: functional; outline: as §4
DU-145 = assay: Growth inhibition of human DU145 cells after 48 hrs by SRB assay; format: functional; details: DU-145, 48 h; outline: as §4
MDA-MB-435 = assay: Growth inhibition of human MDA-MB-435 cells after 48 hrs by SRB assay; format: functional; details: MDA-MB-435, 48 h; outline: as §4
MDA-MB-231 = assay: Cytotoxicity against human MDA-MB-231 cells after 48 hrs by SRB assay; format: cell-based; details: mda-mb-231, 48 h; outline: as §2
SF-539 [4] = assay: Cytotoxicity against human SF539 cells after 48 hrs by SRB assay; format: cell-based; details: sf-539, 48 h; outline: as §2
HCT-116 [5] = assay: Growth inhibition of human HCT116 cells after 48 hrs by SRB assay; format: functional; details: HCT-116, 48 h; outline: as §4
IGROV-1 = assay: Cytotoxicity against human IGROV1 cells after 48 hrs by SRB assay; format: cell-based; details: igrov-1, 48 h; outline: as §2
OVCAR-3 = assay: Growth inhibition of human OVCAR3 cells after 48 hrs by SRB assay; format: functional; details: OVCAR-3, 48 h; outline: as §4
OVCAR-4 = assay: Growth inhibition of human OVCAR4 cells after 48 hrs by SRB assay; format: functional; details: OVCAR-4, 48 h; outline: as §4
MDA-MB-468 = assay: Growth inhibition of human MDA-MB-468 cells after 48 hrs by SRB assay; format: functional; details: MDA-MB-468, 48 h; outline: as §4
SR [6] = assay: Growth inhibition of human SR cells after 48 hrs by SRB assay; format: functional
Outline: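 Leukemia suspension line in the NCI-60 screen, grown in RPMI 1640 with 5% FBS and 2 mM L-glutamine and preincubated for 24 h. Exposure was either a single 10^-5 M dose or five doses from 0.01 to 100 μM, for 48 h at 37 °C. Settled cells were fixed with 80% TCA (16% final), stained with SRB, and read at 515 nm. GI50 was derived from % growth against time-zero and untreated controls.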

HT-29 = assay: Cytotoxicity against human HT-29 cells after 48 hrs by SRB assay; format: cell-based; details: ht-29, 48 h; outline: as §2
SF-268 = assay: Growth inhibition of human SF268 cells after 48 hrs by SRB assay; format: functional; details: SF-268, 48 h; outline: as §4

O=c1c2ccccc2nc(-c2ccco2)n1/N=C/c1ccccc1Cl
GI50 (SK-MEL-28): 4.45 µM
TGI (SK-MEL-28): 18.6 µM
LC50 (HCT-116 [1]): > 100 µM
LC50 (NCI-H522): 82.9 µM
LC50 (Malme-3M): > 100 µM
GI50 (SF-539 [2]): 3.28 µM
TGI (SF-539 [2]): 21.2 µM
LC50 (SR [3]): > 100 µM
LC50 (RXF 393): > 100 µM
GI50 (A549): 4.78 µM
TGI (A549): > 100 µM
GI50 (MCF7): 5.29 µM
TGI (MCF7): > 100 µM
LC50 (OVCAR-5): > 100 µM
GI50 (HCT-15): 5.73 µM
TGI (HCT-15): > 100 µM
GI50 (SF-295): 3.26 µM
TGI (SF-295): > 100 µM
GI50 (UACC-257): 8.34 µM
TGI (UACC-257): > 100 µM
GI50 (CAKI-1): 7.99 µM
TGI (CAKI-1): 34.8 µM
LC50 (A498): > 100 µM
LC50 (T47D): > 100 µM
GI50 (UACC-62): 6.38 µM
TGI (UACC-62): > 100 µM
GI50 (ACHN): 3.12 µM
TGI (ACHN): > 100 µM
GI50 (EKVX): 7.23 µM
TGI (EKVX): > 100 µM
GI50 (DU-145): 4.38 µM
TGI (DU-145): > 100 µM
GI50 (MDA-MB-435): 8.23 µM
TGI (MDA-MB-435): 17 µM
LC50 (MDA-MB-231): > 100 µM
LC50 (SF-539 [4]): > 100 µM
GI50 (HCT-116 [5]): 3.32 µM
TGI (HCT-116 [5]): 23.6 µM
LC50 (IGROV-1): > 100 µM
GI50 (OVCAR-3): 4.12 µM
TGI (OVCAR-3): 6.87 µM
GI50 (OVCAR-4): 1.82 µM
TGI (OVCAR-4): 6.48 µM
GI50 (MDA-MB-468): 9.96 µM
TGI (MDA-MB-468): > 100 µM
GI50 (SR [6]): > 100 µM
TGI (SR [6]): > 100 µM
LC50 (HT-29): > 100 µM
GI50 (SF-268): 6.84 µM
TGI (SF-268): > 100 µM
